Legend:
[1] = tested on: Brassica rapa subsp. oleifera; assay: Inhibition of Brassica rapa subsp. oleifera at 100 mg/L; format: functional
Outline: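 Rape (Brassica campestris L.) root growth assay, per the group's earlier published method; compound tested at 100 mg L-1; read-out is root length inhibition (%); monosulfuron used as reference herbicide.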

[2] = tested on: Brassica rapa subsp. oleifera; assay: Inhibition of Brassica rapa subsp. oleifera root growth at 10 mg/L; format: functional
[3] = biological target: T1, Acetolactate synthase, chloroplastic (Arabidopsis thaliana) (UniProt P17597); assay: Inhibition of Arabidopsis thaliana AHAS at 100 mg/L colorimetric assay
T1 sequence (whole entry): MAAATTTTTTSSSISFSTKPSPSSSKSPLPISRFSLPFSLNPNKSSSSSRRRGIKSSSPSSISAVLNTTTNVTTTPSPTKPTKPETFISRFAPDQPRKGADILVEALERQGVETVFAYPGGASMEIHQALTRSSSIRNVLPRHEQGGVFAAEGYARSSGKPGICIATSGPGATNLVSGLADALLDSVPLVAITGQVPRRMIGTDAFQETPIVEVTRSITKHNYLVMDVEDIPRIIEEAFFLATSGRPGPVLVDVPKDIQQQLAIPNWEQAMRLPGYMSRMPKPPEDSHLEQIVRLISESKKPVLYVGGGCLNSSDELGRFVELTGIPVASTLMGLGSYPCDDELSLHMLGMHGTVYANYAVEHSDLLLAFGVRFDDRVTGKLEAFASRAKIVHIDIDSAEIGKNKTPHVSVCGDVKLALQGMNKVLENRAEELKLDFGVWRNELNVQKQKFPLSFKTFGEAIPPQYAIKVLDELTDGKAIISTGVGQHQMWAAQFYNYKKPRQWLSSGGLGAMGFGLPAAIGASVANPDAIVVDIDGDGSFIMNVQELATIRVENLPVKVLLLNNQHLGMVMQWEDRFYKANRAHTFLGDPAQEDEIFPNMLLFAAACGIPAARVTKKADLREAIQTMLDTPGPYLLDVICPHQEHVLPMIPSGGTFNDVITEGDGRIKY
Outline: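 Expressed and purified A. thaliana AHAS tested at a single concentration of 100 mg L-1. Enzyme activity was read by a colorimetric method described earlier, and the result is given as percent inhibition of AtAHAS activity.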

Row | SMILES | inhibition at 100 µg/mL [1] | inhibition at 10 µg/mL [2] | inhibition [3]
1 | Cc1ccccc1CN1C(=O)/C(=N\NC(=O)c2ccccc2)c2ccccc21 | 0% | 0% | 50%
2 | N#Cc1ccc(CN2C(=O)/C(=N\NC(=O)c3ccccc3)c3ccccc32)cc1 | 48% | 2% | 20%
3 | CN1C(=O)C(=O)c2cc(F)ccc21 | 59% | 19% | 60%
4 | COc1ccc2c(c1)C(=O)C(=O)N2 [5-METHOXYISATIN] | 30% | 20% | 60%
5 | O=C1Nc2ccc(F)cc2C1=O [5-FLUOROISATIN] | 88% | 52% | 65%
6 | O=C1Nc2ccc(Cl)cc2C1=O | 95% | 28% | 55%
7 | O=C1Nc2c(I)cccc2/C1=N/NC(=O)c1ccccc1O | 25% | 0% | 95%
8 | O=C(N/N=C1\C(=O)N(Cc2ccc(F)cc2)c2ccccc21)c1ccccc1 | 15% | 0% | 80%
9 | Cc1cc(Cl)cc2c1NC(=O)C2=O | 65% | 10% | 65%
10 | O=C1Nc2ccccc2C1=O [ISATIN] | 52% | 24% | 70%
11 | CN1C(=O)C(=O)c2cccc(Cl)c21 | 59% | 31% | 80%
12 | CN1C(=O)C(=O)c2cc(Cl)ccc21 | 53% | 20% | 60%
13 | O=C(N/N=C1\C(=O)N(Cc2ccc(Cl)cc2Cl)c2ccccc21)c1ccccc1 | 6% | 0% | 50%
14 | O=C1Nc2ccc([N+](=O)[O-])cc2C1=O [5-NITROISATIN] | 82% | 7% | 60%
15 | O=C1Nc2c(I)cccc2/C1=N/NC(=O)c1cccc(F)c1 | 81% | 51% | 75%
16 | Cc1ccc2c(c1)C(=O)C(=O)N2 | 80% | 13% | 50%
17 | Cc1ccnc(NC(=O)NS(=O)(=O)c2ccccc2C(=O)O)n1 [MONOSULFURON] | 78% | 64% | 90%

Row | SMILES | inhibition at 100 µg/mL [1] | inhibition at 10 µg/mL [2] | inhibition [3]
18 | CN1C(=O)C(=O)c2cc(I)ccc21 | 27% | 13% | 60%
19 | O=C1Nc2ccc(C(F)(F)F)cc2C1=O | 93% | 27% | 60%
20 | CN1C(=O)C(=O)c2cc([N+](=O)[O-])ccc21 | 33% | 2% | 25%
21 | Cc1ccc2c(c1)C(=O)C(=O)N2C | 26% | 14% | 75%
22 | CN1C(=O)C(=O)c2ccccc21 | 24% | 7% | 50%
23 | O=C1Nc2ccccc2/C1=N/Nc1ncccc1Cl | 19% | 0% | 70%
24 | Cc1nc(C)c(C(=O)N/N=C2\C(=O)Nc3ccccc32)s1 | 21% | 0% | 30%
25 | O=C1Nc2c(Br)cccc2/C1=N/NC(=O)c1cccc(F)c1 | 16% | 0% | 60%
26 | O=C1Nc2ccccc2/C1=N/O | 55% | 0% | 45%
27 | O=C1Nc2c(Br)cccc2/C1=N/NC(=O)c1ccccc1F | 39% | 14% | 95%
28 | O=C(N/N=C1\C(=O)N(Cc2cccc(F)c2)c2ccccc21)c1ccccc1 | 40% | 0% | 95%
29 | O=C1Nc2ccc(S(=O)(=O)O)cc2C1=O | 18% | 4% | 10%
30 | Cc1cc(C)n(CC(=O)N/N=C2\C(=O)Nc3ccccc32)n1 | 27% | 0% | 35%
31 | O=C1Nc2c(Cl)cccc2C1=O | 83% | 51% | 70%
32 | O=C1Nc2ccc(I)cc2C1=O [5-IODOISATIN] | 92% | 31% | 70%
33 | CC(C)(C)c1ccc(CN2C(=O)/C(=N\NC(=O)c3ccccc3)c3ccccc32)cc1 | 15% | 0% | 60%
